According to ChEMBL document CHEMBL4229351, “Design, synthesis and anticancer evaluation of novel spirobenzo[h]chromene and spirochromane derivatives with dual EGFR and B-RAF inhibitory activities” (Eur J Med Chem, 2018):

Legend:
HT-29 = assay: Anticancer activity against human HT-29 cells assessed as reduction in cell viability after 96 hrs by MTT assay; format: functional, cell-based; conditions: HT-29, 96 h
Outline: (§1)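 Cancer lines grown in RPMI with 10% FBS and 1% penicillin/streptomycin, 37 C, humidified 5% CO2. Cells exposed to test agents or vehicle in RPMI/10% FBS for 96 h; viability read by MTT; IC50 as mean ± S.D., n = 6.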

A549 = assay: Anticancer activity against human A549 cells assessed as reduction in cell viability after 96 hrs by MTT assay; format: functional, cell-based; conditions: A549, 96 h; outline: as §1
MCF7 = assay: Anticancer activity against human MCF7 cells assessed as reduction in cell viability after 96 hrs by MTT assay; format: functional, cell-based; conditions: MCF7, 96 h; outline: as §1
Sus scrofa = species: Sus scrofa; assay: Inhibition of porcine brain tubulin polymerization assessed as tubulin polymerization level by measuring arbitary units at 3 uM by fluorescence analysis
[1] = Cytotoxicity against human F180 cells assessed as reduction in cell viability after 96 hrs by MTT assay; format: cell-based; conditions: F180, 96 h
Outline: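 F180 normal fibroblasts kept in MEM with 10% FBS and 1% penicillin/streptomycin at 37 C, humidified 5% CO2. Treated with test agents or vehicle in MEM/10% FBS for 96 h; viability by MTT; IC50 reported as mean ± S.D. (n = 6).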

SMILES	IC50 (HT-29)	IC50 (A549)	IC50 (MCF7)	Activity (Sus scrofa)	IC50 [1]
S=C(N/N=C1\CC2(CCCCC2)Oc2c1ccc1ccccc21)N1CCCCC1	6.77 µM	11.4 µM	13.3 µM	–	–
S=C(N/N=C1\CC2(CCCCC2)Oc2c1ccc1ccccc21)NC1CCCCC1	7.44 µM	9.14 µM	15.1 µM	–	–
S=C(N/N=C1\CC2(CCCCC2)Oc2c1ccc1ccccc21)N1CCNCC1	8.34 µM	12 µM	14.2 µM	–	–
O=C(N/N=C1\CC2(CCCCC2)Oc2c1ccc1ccccc21)Nc1ccc(Cl)cc1	7.37 µM	9.54 µM	15 µM	–	–
O=C1CC2(CCCCC2)Oc2c1ccc1ccccc21	6.15 µM	10.6 µM	10.7 µM	–	–
CN1CCN(C(=S)N/N=C2\CC3(CCCCC3)Oc3c2ccc2ccccc32)CC1	8.17 µM	10.6 µM	11.7 µM	–	–
CC(=O)O[C@@]12CO[C@@H]1C[C@H](O)[C@@]1(C)C(=O)[C@H](O)C3=C(C)[C@@H](OC(=O)[C@H](O)[C@@H](NC(=O)OC(C)(C)C)c4ccccc4)C[C@@](O)([C@@H](OC(=O)c4ccccc4)[C@H]21)C3(C)C	–	–	–	4820 a.u.	–
S=C(N/N=C1\CC2(CCCCC2)Oc2c1ccc1ccccc21)N1CCOCC1	9.31 µM	10.1 µM	11.9 µM	–	–
CSC(=S)N/N=C1\CC2(CCCCC2)Oc2c1ccc1ccccc21	4.13 µM	3.99 µM	5.1 µM	–	> 40 µM
N/N=C1\CC2(CCCCC2)Oc2c1ccc1ccccc21	9.97 µM	12.9 µM	9.74 µM	–	–
O=C1Nc2ccccc2/C1=N/N=C1\CC2(CCCCC2)Oc2c1ccc1ccccc21	7.67 µM	11.1 µM	5.11 µM	–	> 40 µM
CNC(=O)c1cc(Oc2ccc(NC(=O)Nc3ccc(Cl)c(C(F)(F)F)c3)cc2)ccn1 [SORAFENIB]	3.97 µM	6.21 µM	3.64 µM	–	> 40 µM
CC[C@]1(O)C[C@H]2CN(CCc3c([nH]c4ccccc34)[C@@](C(=O)OC)(c3cc4c(cc3OC)N(C=O)[C@H]3[C@@](O)(C(=O)OC)[C@H](OC(C)=O)[C@]5(CC)C=CCN6CC[C@]43[C@@H]65)C2)C1	–	–	–	747 a.u.	–
C#Cc1cccc(Nc2ncnc3cc(OCCOC)c(OCCOC)cc23)c1 [ERLOTINIB]	> 20 µM	17.3 µM	> 20 µM	–	–
O=C(N/N=C1\CC2(CCCCC2)Oc2c1ccc1ccccc21)Nc1ccccc1	4.74 µM	8.15 µM	12 µM	–	–
O=C1c2ccccc2C(=O)N1/N=C1\CC2(CCCCC2)Oc2c1ccc1ccccc21	8.34 µM	12.4 µM	12.1 µM	–	–
Cc1ccc(NC(=O)N/N=C2\CC3(CCCCC3)Oc3c2ccc2ccccc32)cc1	7.09 µM	8.35 µM	9.07 µM	–	–
